Data: ChEMBL document CHEMBL4513216, “Probing the Open Global Health Chemical Diversity Library for Multistage-Active Starting Points for Next-Generation Antimalarials” (ACS Infect Dis, 2020)

Test: Toxicity liver stage against HepG2, at 10uM
Assay type: cell-based
Parameters: test concentration 10 uM, cell line HepG2-A16-CD81EGFP
Conditions: human, HepG2-A16-CD81EGFP cells; read-out: INHIBITION
Outline: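 Uninfected HepG2-A16-CD81EGFP cells, 3 × 10^3 per well, 1536-well, plated on prespotted compound at 10 μM final, parasite-free screening media added to match infected plates; puromycin 10 μM positive, DMSO 0.5% negative; run in parallel with 48 h PbLuc assay at 37 °C, 5% CO2; viability by CellTiter-Glo luminescence, normalized to controls.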

COCCOc1ccnc(-c2noc([C@@H]3CCCN3CC(C)(C)C)n2)c1
cytotoxicity at 10 µM: -12.7%

Cc1ccc(S(=O)(=O)NC[C@H]2OC[C@@H](NCc3ccncc3)[C@@H]2O)cc1
cytotoxicity at 10 µM: 2.6%

CCc1cnc2c(c1Nc1ccc(C)c(F)c1)c(=O)n(C)c(=O)n2C
cytotoxicity at 10 µM: -2.5%

CCOc1ccc(CNC(=O)c2cnc(OC)nc2)cc1
cytotoxicity at 10 µM: -0.121%

O=C(COc1ccc(Cl)cc1)Nc1cnc(N2CCOCC2)nc1
cytotoxicity at 10 µM: -8.18%

Cc1nc(Nc2ccccn2)cc(N2CCN(S(C)(=O)=O)CC2)n1
cytotoxicity at 10 µM: 3.96%

Cc1ccc(N2CCO[C@H]3CN(C(=O)c4cccc(C)n4)C[C@H]32)nn1
cytotoxicity at 10 µM: 4.94%

c1ccc(COC[C@]23COC[C@H]2CN(c2ncccn2)C3)nc1
cytotoxicity at 10 µM: 2.14%

O=c1cc(Cn2ccnc2)nc2n1CCCN(Cc1cccs1)C2
cytotoxicity at 10 µM: 0.312%

Cc1ncsc1CN1CC[C@H]2OCC[C@@]2(C(=O)NCC2CC2)C1
cytotoxicity at 10 µM: 2.4%

COc1c(C(=O)NCC(C)C)nnn1Cc1ccccc1
cytotoxicity at 10 µM: 12%

O=C(c1cc(C2CC2)on1)N1C[C@H]2CC[C@](O)(c3ccccc3F)[C@H]2C1
cytotoxicity at 10 µM: 5.37%

O=C(Nc1cc(CCC2CCN(CCO)CC2)ccn1)c1ccccn1
cytotoxicity at 10 µM: -4.03%

CN1CCNCC(Cc2cnc3ccccc3c2)C1 (stereo not given)
cytotoxicity at 10 µM: -12.4%

NC(=O)c1cccc(C2CCN(c3ncccn3)CC2)n1
cytotoxicity at 10 µM: 0.00505%

CC(C)CN1CCCC1c1cc[nH]n1 (stereo not given)
cytotoxicity at 10 µM: 9.95%

Cc1noc(C)c1-c1ccc(C2CCCN2C(=O)Cn2ccnc2)nc1 (stereo not given)
cytotoxicity at 10 µM: -10.2%

CCc1nnc(Nc2cccc(C3CCN(S(=O)(=O)N(C)C)CC3)n2)s1
cytotoxicity at 10 µM: -16.2%

Cc1cc(C(=O)N2CCc3nc4sc(C)cc4c(=O)n3CC2)on1
cytotoxicity at 10 µM: -16.2%

COCCN1CCC(Cc2cnc(-c3ccccc3C(=O)O)cn2)CC1
cytotoxicity at 10 µM: -11.9%

Cc1cc(-c2cnc(N3CCOCC3)nc2-c2ccc(C)s2)on1
cytotoxicity at 10 µM: -5.72%

O=C(C1CCCC1)N1CC2(CCN(C3COC3)C2)OCc2ccccc21 (stereo not given)
cytotoxicity at 10 µM: 4.92%

O=C(C1CCCC1)N1CC2(CCN(C3COC3)CC2)Cc2ccccc21
cytotoxicity at 10 µM: 7.91%

OCc1c(Cl)ncn1-c1ccc(F)cc1
cytotoxicity at 10 µM: 6.61%

O=C(Cc1ccc2c(c1)CCCC2)Nc1cccnc1N1CCSCC1
cytotoxicity at 10 µM: 11.4%

Cc1ccc(F)c(S(=O)(=O)NCc2[nH]ncc2Br)c1
cytotoxicity at 10 µM: 0.67%

O=C(COCC1CCCO1)N(Cc1cccnc1)c1ccc(F)cc1 (stereo not given)
cytotoxicity at 10 µM: -2.04%

COc1ccc(C(C)CCNC2CCN(c3ccccn3)CC2)cc1 (stereo not given)
cytotoxicity at 10 µM: 5.29%

CCN(Cc1ncc(C(C)(C)C)o1)Cc1ccccc1C
cytotoxicity at 10 µM: -9.11%

Cc1nc(C(=O)N(CC(=O)N(C)C)CC(F)(F)F)c2ccccn12
cytotoxicity at 10 µM: -16.4%

CC(C)c1noc(C(C)N2CCN(Cc3nc4ccccc4[nH]3)CC2)n1 (stereo not given)
cytotoxicity at 10 µM: -2.16%

O=C(CC1CCN(c2ncnc3ccccc23)CC1)N1CCCC1
cytotoxicity at 10 µM: 35.1%

Cc1ccc(CN(Cc2cc(C)no2)C2CC2)cc1
cytotoxicity at 10 µM: -5.17%

O=C(CNc1cc(-n2cnnn2)ccc1F)NCc1ccccc1
cytotoxicity at 10 µM: -6.2%

O=C(NCC(O)COc1ccccc1)Nc1nncs1 (stereo not given)
cytotoxicity at 10 µM: 0.555%

CS(=O)(=O)c1ccc(NC(=O)CSc2ccc3c(c2)CCC3)cn1
cytotoxicity at 10 µM: 11.8%

Cc1ccc(CNC(=O)NC2CCCc3c2cnn3CCO)cn1 (stereo not given)
cytotoxicity at 10 µM: -11.8%

Cc1cc(NC(=O)c2ccccc2Br)n(C)n1
cytotoxicity at 10 µM: -6.61%

COc1cc(C(=O)N(Cc2ccco2)C2CC2)cc(OC)c1OC
cytotoxicity at 10 µM: 4.53%

CC(CN1CCOCC1)NC(=O)NCCc1ccc(Cl)s1 (stereo not given)
cytotoxicity at 10 µM: -8.36%

Cc1ncc(CN(C)C(=O)Nc2cccc(CN3CCOC3=O)c2)s1
cytotoxicity at 10 µM: -2.27%

CCc1cc(C)nc(N2CCN(C(C)c3nc(C)no3)CC2)n1 (stereo not given)
cytotoxicity at 10 µM: -2.64%

CNC(=O)CCCNCc1c(C)nn(CC(C)C)c1N(C)C
cytotoxicity at 10 µM: -2.51%

CCOCCN1CCc2cncnc2C1
cytotoxicity at 10 µM: -20.7%

CC(O)CC(C)(C)CNS(=O)(=O)c1cccc(Cl)c1C#N (stereo not given)
cytotoxicity at 10 µM: -6.03%

CC(Cn1cccn1)NCc1cnc(N2CCCC2)nc1 (stereo not given)
cytotoxicity at 10 µM: -13%

COc1ccccc1C1(CNc2snc(Cl)c2C#N)CCOCC1
cytotoxicity at 10 µM: 10.2%

N#Cc1ccc(CNC(=O)NCCNC(=O)C2CCCC2)c(F)c1
cytotoxicity at 10 µM: 4.17%

CC(C)Cc1noc(CN2CCC(NC(=O)c3cccs3)CC2)n1
cytotoxicity at 10 µM: -17.9%

CCC(=O)N1CCC2(C=C(C(=O)N(C)C)c3ccccc32)CC1
cytotoxicity at 10 µM: -87.3%

Cc1cccc(CN2C[C@@H]3CN(C(=O)C4CCOC4)C[C@@H]3C2=O)c1 (stereo not given in full)
cytotoxicity at 10 µM: -114%

O=C(c1ccoc1)N1CCC2(CCCN(c3ncc(F)cn3)C2)C1 (stereo not given)
cytotoxicity at 10 µM: -98.3%

Cn1nc(C(=O)N2CCOCC2)c2c1CN(CC1CCC1)C2
cytotoxicity at 10 µM: -103%

Cn1nc(COc2cccnc2)c2c1CCN(c1ncccn1)C2
cytotoxicity at 10 µM: -105%

COCCC(=O)N1CCC2(COCc3cnc(N(C)C)nc32)C1 (stereo not given)
cytotoxicity at 10 µM: -64.8%

c1coc(CN2CCO[C@@]3(CCC[C@@H]3COCc3nccs3)C2)c1
cytotoxicity at 10 µM: -73.5%

Cn1cc(CN2CCC3(CCCN3S(C)(=O)=O)CC2)cn1
cytotoxicity at 10 µM: 1.59%

Cc1ccsc1C(=O)N1Cc2ccccc2C2(CCN(C)CC2)C1
cytotoxicity at 10 µM: 2.6%

Cn1ncc2c(NC3CN4CCC3CC4)nc(-c3ccncc3)nc21 (stereo not given)
cytotoxicity at 10 µM: 41.1%

CCCc1cc(CNc2cc(CCC)nc3ccnn23)on1
cytotoxicity at 10 µM: -6.75%

CCC(CO)N(Cc1cccc(-n2cccn2)c1)Cc1cccs1 (stereo not given)
cytotoxicity at 10 µM: 7.63%

CCC1(CO)CCCN(C(=O)c2ccc(N3CCN(C)CC3)cc2)C1 (stereo not given)
cytotoxicity at 10 µM: -4.71%

Cc1nc(CN2CCC3(CCCO3)CC2)c2ccccn12
cytotoxicity at 10 µM: 2.07%

Cc1cc(N2CCC(CO)(CC3CCCCO3)CC2)nc2ccccc12 (stereo not given)
cytotoxicity at 10 µM: 5.51%

CCOc1ccnc(NCc2nc(C)cc(C(F)(F)F)n2)n1
cytotoxicity at 10 µM: -10.1%

CC(=O)Nn1c(C)cc(CN2CCC(C(=O)N3CCCC3)CC2)c1C
cytotoxicity at 10 µM: 1.57%

Cc1nc[nH]c1-c1nccn1-c1cccc(CN2CCCC2)c1
cytotoxicity at 10 µM: 4.36%

OCc1ccc(-c2c(-c3ccccc3)ncn2CCN2CCOCC2)o1
cytotoxicity at 10 µM: -18.9%

CCCN1CCC(CC(=O)N[C@H](C(=O)O)c2cccc(F)c2F)CC1
cytotoxicity at 10 µM: 3.78%

CCc1cc(NCc2cc3n(n2)CCCN(S(C)(=O)=O)C3)nc(C)n1
cytotoxicity at 10 µM: -1.52%

CN1CCC(N(CCc2ccccc2)C(=O)c2ccc(C#N)cc2)CC1
cytotoxicity at 10 µM: -2.37%

CN1CCCN(C(=O)c2cc(CN(C)CCc3ccccc3)on2)CC1
cytotoxicity at 10 µM: -15.3%

O=C(Nc1ccc(-n2cccn2)cc1)N1CCOCC(O)C1 (stereo not given)
cytotoxicity at 10 µM: -46.8%

Cc1cc(CN[C@@H](Cc2ccccc2)C(N)=O)c(C)s1
cytotoxicity at 10 µM: -0.527%

Cc1nc2ccccc2nc1NCc1nnc2n1CCC2
cytotoxicity at 10 µM: -1.8%

COc1ccc(OCc2nc(C(=O)N3CCCNC(=O)C3)co2)cc1
cytotoxicity at 10 µM: -45.1%

O=C(O)Cc1cccc(-n2ccnc2-c2ccc(Cl)s2)c1
cytotoxicity at 10 µM: 0.185%

CC(C)CN1CC2(CCN(C(=O)C3CNC(=O)N3)CC2)CC1=O (stereo not given)
cytotoxicity at 10 µM: 2.18%

Cc1ccc(NC2(C(=O)NCCCN)CCCC2)cc1
cytotoxicity at 10 µM: 1.58%

CC(C)c1nnsc1CNC(=O)C1CCCN(C(=O)N(C)C)C1 (stereo not given)
cytotoxicity at 10 µM: -7.73%

Cc1nn(C)c2nc(N(CCN(C)C)C3CCCC3)sc12
cytotoxicity at 10 µM: -1.93%

Cc1csc2c(N3CCC(NCCc4ccnn4C)CC3)ncnc12
cytotoxicity at 10 µM: 0.429%

O=C1CCCCN1CCc1nc(-c2cccnn2)no1
cytotoxicity at 10 µM: -5.67%

O=C1CCCCN1CCC(=O)N1CCCCC1c1ccc(F)cc1 (stereo not given)
cytotoxicity at 10 µM: -41.7%

CCc1nnc(CN(C)c2nc(C(C)C)nc3c2cnn3C)o1
cytotoxicity at 10 µM: -9.52%

COC[C@@]12CC[C@@H](N3CCOCC3)C[C@H]1CCN(c1ncccn1)C2
cytotoxicity at 10 µM: -11.9%

CC(C)c1cc(CN2CCC(CC(=O)O)CC2)no1
cytotoxicity at 10 µM: -2.53%

O=C(COc1cccc(F)c1)N1C[C@@H](O)[C@H](N2CCCC2)C1
cytotoxicity at 10 µM: -4.22%

CCc1cc(C(=O)N2CCCC2c2nc(C)c(F)c(O)n2)on1 (stereo not given)
cytotoxicity at 10 µM: 0.626%

CCOc1ccc(Cl)c(C(=O)N2CCN(c3cnccn3)CC2)n1
cytotoxicity at 10 µM: -4.89%

CC(C)c1n[nH]c(C2CN(C(=O)c3csnn3)CCO2)n1 (stereo not given)
cytotoxicity at 10 µM: -4.89%

COc1cc(C)ccc1OCCC(=O)N1CCCC1Cn1cccn1 (stereo not given)
cytotoxicity at 10 µM: -7.81%

Cn1ncc2c(=O)[nH]c(CN3CCC(Cc4ccccc4)CC3)nc21
cytotoxicity at 10 µM: -2.28%

Cn1ccnc1CN1CCN(c2ccc(C#N)cc2F)CC1
cytotoxicity at 10 µM: -2.06%

Cc1cc(C)n(-c2ccc(CNCc3ccc(OC(C)C)cc3)cn2)n1
cytotoxicity at 10 µM: -6.95%

CCN(CC)C(=O)Cn1ccc2cc(NC(=O)C3CC3)ccc21
cytotoxicity at 10 µM: -3.87%

Cc1nc(-c2ccsc2)ccc1C(=O)NCCC1CCCO1 (stereo not given)
cytotoxicity at 10 µM: -9.75%

Cc1nccn1C1CCCN(C(=O)c2cc(O)nc3ccccc23)C1 (stereo not given)
cytotoxicity at 10 µM: -6.9%

COc1ccc(CN2CCc3sccc3C2C)cc1CN1CCOCC1 (stereo not given)
cytotoxicity at 10 µM: -0.782%

Cn1nc(COc2cccnc2)c2c1CCN(c1cnccn1)C2
cytotoxicity at 10 µM: 1.34%

Cc1noc([C@@H]2CCO[C@@H]3CCN(Cc4ccc(C)s4)C[C@@H]32)n1
cytotoxicity at 10 µM: -77.6%

CNC(=O)CN1CCOCC2(CCCN(Cc3ccc(F)cc3)C2)C1 (stereo not given)
cytotoxicity at 10 µM: 6.88%

c1cnn(CCCO[C@@H]2CC[C@H]3[C@H]2OCCN3CC2CC2)c1
cytotoxicity at 10 µM: 5.93%

COc1ncc(C2(O)CCN(Cc3c(F)cccc3F)CC2)c(OC)n1
cytotoxicity at 10 µM: 5.29%

Cc1ncnc2c1CCN(CC(=O)N(C)C)CC2
cytotoxicity at 10 µM: -101%

O=C(c1cnccn1)N1CCC2(CC1)CCN(Cc1ccccn1)C2=O
cytotoxicity at 10 µM: 0.108%

CS(=O)(=O)N1Cc2cnn(CC3CC3)c2C(COCC2CC2)C1 (stereo not given)
cytotoxicity at 10 µM: 9.43%

Cn1ccnc1CN1CCC2(CC(=O)N(c3ccsc3)C2)C1 (stereo not given)
cytotoxicity at 10 µM: -82.7%

CN(C)CC(=O)N1C[C@H]2CCC[C@@]2(COc2ccccn2)C1
cytotoxicity at 10 µM: 3.88%

CCN1CCO[C@]2(CCC[C@H]2COCc2csc(C)n2)C1
cytotoxicity at 10 µM: 0.153%
